Source: ChEMBL document CHEMBL4513216, “Probing the Open Global Health Chemical Diversity Library for Multistage-Active Starting Points for Next-Generation Antimalarials” (ACS Infect Dis, 2020)

Assay: Toxicity liver stage against HepG2, at 10uM
Assay type: cell-based
Design: test concentration 10 uM, cell line HepG2-A16-CD81EGFP
Conditions: human, HepG2-A16-CD81EGFP cells; read-out: INHIBITION
How it was run: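 Uninfected HepG2-A16-CD81EGFP cells, 3 × 10^3 per well, 1536-well, plated on prespotted compound at 10 μM final, parasite-free screening media added to match infected plates; puromycin 10 μM positive, DMSO 0.5% negative; run in parallel with 48 h PbLuc assay at 37 °C, 5% CO2; viability by CellTiter-Glo luminescence, normalized to controls.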

SMILES	cytotoxicity at 10 µM [%]
Cc1nc(N(C)C)nc(C)c1NC(=O)c1ccccc1C(F)(F)F	-1.94
Cn1cnnc1S(=O)(=O)C1CCN(S(=O)(=O)c2ccc(Cl)s2)CC1	-4.72
CC(C)N(C)Cc1nnc2n1CCCN(C(=O)C1CCCO1)C2 (centres undefined)	19
CC(=O)NCc1noc2c1CN(Cc1cnn(C)c1)CC2	-1.71
Cc1cc(C)cc(CN2C[C@@H]3OCCN(S(=O)(=O)N(C)C)[C@@H]3C2)c1	8.28
O=C(NC1CC1)N1CCc2ccc(=O)n(Cc3ccncc3)c2CC1	-0.972
CC(C)CN1C[C@H]2CCN(C(=O)NC3CCCC3)CC[C@H]2S1(=O)=O	7.31
O=c1[nH]c2c(c(=O)n1C1CCCCC1)CCC2Nc1ccc(Cl)cc1 (centres undefined)	9.78
CC(C)Cc1nc(OCC(=O)O)c(C#N)c2c1CCC2	-5.93
CN1CCN(C(=O)c2cc(NC(=O)c3ccccc3)n(C)n2)CC1	4.07
O=C(NCCCO)c1nnsc1-c1ccccc1	7.47
Cc1csc2c(C3CCN(CCCOc4ccccc4)CC3)nc(C)n12	1.63
Cc1cccc(CN2CCCC2c2cncc(Nc3nncs3)n2)c1 (centres undefined)	-3.47
Cc1nc(C)c(C(=O)N2CCCC2(C)C(=O)NC2CCCC2)o1 (centres undefined)	0.61
Cc1cc(C(=O)NCC(C)C)c2c(C3CCCN3)noc2n1 (centres undefined)	7.05
O=C1NC2(Cc3ccccc31)CN(CC1CCNC1)C2 (centres undefined)	9.76
OCc1c(Cl)ncn1-c1ccccc1	-8.99
NC(=O)CS(=O)(=O)Cc1csc(-c2ccccc2)n1	-9.59
Cc1noc(C2CCCN(C(=O)c3cc(Cl)cn3C)C2)n1 (centres undefined)	1.33
Cc1nc(NCc2nnc(C)n2C)c2c(CC(C)C)csc2n1	9.56
Cc1nc(CCCNC(=O)c2cc(F)ccc2O)n[nH]1	-5.32
CC(C)(C)CCCC(=O)Nc1ccnn1C1CCS(=O)(=O)C1 (centres undefined)	-9.92

SMILES	cytotoxicity at 10 µM [%]
CCc1nc(C)c(C(C)N(C)CCc2ccncc2)s1 (centres undefined)	23.5
Cc1noc(C)c1CCC(=O)N1CCCCC1CNS(C)(=O)=O (centres undefined)	8.71
COc1ccc(NC(=O)CN2CCCCC2C2OCCO2)cc1 (centres undefined)	30.9
O=C(NC1CCN(C2CC2)CC1)NC1CCOc2ccc(Br)cc21 (centres undefined)	-3.43
CN(Cc1ccco1)Cc1ccccc1CNC(=O)c1csnn1	7.88
CCOCC(O)CN1CCN(C(=O)c2ccc(N(C)C)nc2)CC1 (centres undefined)	-5.18
CN(Cc1cnn(C)c1)C(=O)c1ccnc(OC2CCC2)c1	3.82
CCOc1nnc(CN(C)C2CCCN(c3ccc(C)nn3)C2)s1 (centres undefined)	13.2
Cn1ncc2c(=O)[nH]c(CN3CCCc4cc(F)cc(F)c43)nc21	-1.76
CCC(C)NC(=O)CS(=O)(=O)Cc1nc(-c2cccs2)no1 (centres undefined)	2.04
N#CCCN(Cc1ccccn1)Cn1cc(Cl)cn1	1.49
CS(=O)(=O)NCC1(c2ccccc2Br)CC1	-5.51
CN(C)S(=O)(=O)NCC1(c2ccccc2Br)CC1	1.94
CN(CC(=O)NCC(F)(F)F)Cc1nc2c(s1)CCCC2	19
Cc1nc(-c2ccccc2)n(CC(=O)NC(C2CC2)C2CC2)n1	11
COc1ccc(CSc2nnc(N)n2C2CC2)cc1Cl	0.00426
CN1CCN(c2ncc(CNCCCc3cccc(F)c3)cn2)CC1	-13.2
CCC(C)NS(=O)(=O)c1ccc(C(=O)N(C)C2(C#N)CCC2)cc1 (centres undefined)	16.1
OC(COCc1ccccc1F)CN1CCC(Cn2cccn2)CC1 (centres undefined)	-10.2
Cc1cnc(NCc2ccc(S(=O)(=O)N(C)C(C)C)cc2)nc1C	10.2
Cc1cc(C(C)NCCN2CCC(N(C)C)CC2)c(C)s1 (centres undefined)	-0.85
Cc1cc(NCCOCCS(C)(=O)=O)nc2ccccc12	4.4

SMILES	cytotoxicity at 10 µM [%]
CCOC1CCN(CCc2nc(-c3cccc(Cl)c3)no2)CC1	-0.139
NC(=O)CCCNC(=O)COc1ccccc1C(F)(F)F	2.49
O=C(C(CNCc1ccsc1)c1ccccc1)N1CCOCC1 (centres undefined)	-7.32
Cc1cc(C)nc(N2CCN(C(=O)c3cc(Cl)c[nH]3)CC2)n1	-4
CCN(CC)c1ccc(NS(=O)(=O)c2cncc(F)c2)cn1	-8.37
Cn1cc(CN2CCC[C@]3(C[C@H](Oc4ccccn4)CO3)C2)cn1	5.44
CC(C)(C)CC(=O)N1C[C@H]2CCN[C@H]2C1	4.19
CNC(=O)[C@H]1C[C@@H]2CN(C(=O)c3cncc(C)c3)C[C@@H]2N1C	-107
Cc1ccc(NC(=O)N2CCC3(CCC(C(=O)N(C)C)O3)CC2)cc1 (centres undefined)	-99.2
O=C(c1cscn1)N1CCc2ncc(CN3CCOCC3)n2CC1	-75.6
O=C(c1ccnnc1)N1C[C@@H]2COC[C@]2(COCC2CC2)C1	-73.2
Cn1cc(-c2nnn3c2COC(CNCc2ccccn2)C3)cn1 (centres undefined)	0.298
NC(=O)Cn1ccnc1C1CCCN(Cc2ccccc2OC(F)F)C1 (centres undefined)	-22
COCCc1ncc(CN2CCC3(CCCN(CC4CC4)C3)C2)cn1 (centres undefined)	-4.07
Cc1ncsc1-c1nc(Cc2cccs2)nn1C1CCN(C)CC1	-4.51
CCc1cnc(C)nc1NCc1cnc2c(c1)CCC2	8.83
COc1cc(CN2CC(=O)N(c3ccc(C)cc3)CC2C)cc(OC)c1 (centres undefined)	1.28
CN(CCc1noc(C2CC2)n1)C(=O)CCc1cc2n(n1)CCCNC2	-0.645
Cn1ccnc1CN1CCN(Cc2ccccc2)[C@@H]2CS(=O)(=O)C[C@@H]21	-3.41
Cc1ccc([C@@H]2CN(C(=O)c3ccsc3)C[C@H]2NC(=O)C2CC2)cc1	2.93
Cc1cc(C)nc(NCc2nnc3n2CCCCC3)n1	-10.6
CCN(C)Cc1n[nH]c(=O)n1-c1ccc(C)c(C)c1	6.27

SMILES	cytotoxicity at 10 µM [%]
CC(Nc1nc(-c2ccncc2)nc2c1CCNC2)c1ccccc1 (centres undefined)	-9.94
Cc1cc(C)n(C2CCN(C(=O)CN3C(=O)CSc4ccccc43)C2)n1 (centres undefined)	-15.3
CCN1CC(C(=O)NCc2nc(C3CCCCC3)no2)CC1=O (centres undefined)	-3.68
CCN1CCCC(c2c(-c3ccccc3)ncn2Cc2cccnc2)C1 (centres undefined)	-6.75
Fc1cccc(-c2cccc(N3CCC(NC4CCCOC4)CC3)c2)c1 (centres undefined)	12
CC(C)c1noc(Cn2ncn3cccc3c2=O)n1	-4.1
O=C(c1cc(F)cc(Cl)c1)N1CCN(CCO)[C@@H]2CS(=O)(=O)C[C@@H]21	-2.24
CCCc1cc(C(=O)N(C)Cc2cnn(-c3cccc(OC)c3)c2)[nH]n1	-2.4
CCN1CC2(CCC1=O)CCN(Cc1nncn1C(C)C)CC2	8.39
COc1cccc(N2CCC(N3C[C@@H](NC(C)=O)[C@H](C(C)C)C3)CC2)c1	-9.98
O=C(O)C(c1ccc2c(c1)OCCO2)N1CCCC1 (centres undefined)	-5.38
O=C1CC2(CCN(CC3CCOC3)CC2)CN1Cc1cc(F)cc(F)c1 (centres undefined)	-18.9
CN(c1ccc(C(=O)NCCCN2CCOCC2)c(Cl)c1)S(C)(=O)=O	-11.2
Cc1nc(C)n(CC2CCCN2Cc2nc(-c3ccsc3)no2)n1 (centres undefined)	-9.8
CN(Cc1ccncc1)CC(c1cccs1)N1CCOCC1 (centres undefined)	-15.7
COc1ccc(Cl)cc1NCC(=O)NCCc1ccccn1	-8.26
CC(C)CCN(C)C(=O)c1nc(S(C)(=O)=O)n2ccccc12	-9.91
CC(Cn1ccnc1)NC(=O)NCCc1ccccn1 (centres undefined)	-6.05
COc1ccc(C2=CCN(C(=O)CN(C)CC(C)C#N)CC2)cc1 (centres undefined)	-9.52
Cc1ccn(-c2ccc(C(=O)N3CCCC(n4ccnc4)C3)cc2)n1 (centres undefined)	-8.31
CCN(Cc1cccc2c1OCO2)C(=O)Nc1ccncc1	2.58
OCCN(Cc1ccncc1)CC1(c2ccc(Cl)cc2)CC1	9.39

SMILES	cytotoxicity at 10 µM [%]
Cn1nc(C2CCN(C(=O)Cc3cccc(F)c3)CC2)c2cccnc21	-0.439
Fc1ccc(CN2CCCn3nnc(COCC4CC4)c3C2)cc1	-109
CO[C@@H]1CCN(Cc2cccs2)[C@@H]2CN(Cc3ccncc3)C[C@@H]21	3.93
COc1cccc(CN2CCC3(CCN(c4ncc(F)cn4)CC3)C2)c1	-0.664
O=C(c1ccoc1)N1CCOC2(COCCN(c3ncccn3)C2)C1 (centres undefined)	-98.4
COCCN1CCC2(COCCN(Cc3ccc4c(c3)OCO4)C2)C1 (centres undefined)	-0.234
Cc1nc(COC[C@@H]2CC[C@H]3[C@H](CCN3c3ncccn3)O2)cs1	2.19
OC1CCN(Cc2c(C3CCCNC3)[nH]c3ncccc23)CC1 (centres undefined)	-0.542
CCN(CC)c1ccc2ccc(C(=O)N(CCOC)CCOC)cn12	1.15
COc1cccc(CN2CCC3(COCc4cnc(N(C)C)nc43)C2)c1 (centres undefined)	11.2
CCS(=O)(=O)Nc1ccc2c(c1)C1(CCOCC1)CN2C	-107
COc1ccc2ccccc2c1CNCC1CCS(=O)(=O)C1 (centres undefined)	4.51
Cc1ccc(NC2COC3(CCN(CC(C)C)CC3)C2)nn1 (centres undefined)	-1
Cn1cc(-c2ncc3c(c2C(=O)O)CCN(CC2CC2)C3)cn1	-104
Cc1ccc(CN2C[C@@H]3CCCO[C@@H]3[C@H](NS(C)(=O)=O)C2)o1	5.16
Cc1noc(C)c1CN1CCc2c(CNc3nccs3)n[nH]c2C1	5.28
COCCNC(=O)[C@@]12CCO[C@@H]1CCN(Cc1ccncc1)C2	-77.3
Cc1ccc(CN2C[C@@H]3[C@@H](C2)OCC(=O)N3Cc2ccncc2)s1	-67.7
CS(=O)(=O)N1CCc2ccc(=O)n(CCN3CCCC3)c2CC1	0.108
CCN1C(=O)CCC12CCCN(Cc1nccs1)C2 (centres undefined)	-73.5
Cc1nnsc1CN1C[C@@H]2CC[C@H]1CN(Cc1ccccc1)C2	0.929
